Results gathered from unrelated publications.
Protocols differ between the studies behind these lines.
Target: cAMP-dependent protein kinase catalytic subunit PRKX (PRKX, Homo sapiens, UniProt P51817)
Residues used in one study (P51817 1-358): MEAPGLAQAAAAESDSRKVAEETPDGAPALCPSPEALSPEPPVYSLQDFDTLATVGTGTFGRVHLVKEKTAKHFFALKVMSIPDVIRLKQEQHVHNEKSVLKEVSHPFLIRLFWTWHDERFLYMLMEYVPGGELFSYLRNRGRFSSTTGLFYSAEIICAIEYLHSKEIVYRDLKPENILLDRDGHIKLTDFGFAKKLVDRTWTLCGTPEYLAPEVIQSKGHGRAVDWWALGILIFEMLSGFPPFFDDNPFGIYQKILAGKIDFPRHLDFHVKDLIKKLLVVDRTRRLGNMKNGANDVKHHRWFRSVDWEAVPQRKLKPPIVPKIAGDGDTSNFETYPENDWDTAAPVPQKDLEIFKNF

| SMILES | assay | setting | remaining binding [%] |
| --- | --- | --- | --- |
| Cn1cc(Cl)c2c(Oc3c(F)cc(Nc4cc(Cl)nc(N)n4)cc3F)ccnc21 | cell-free assay, competition with immobilised ligand | 0.1 µM | 100 |
| O=C(NCC1CCOCC1)c1n[nH]cc1NC(=O)c1c(F)cccc1F | binding, competition with immobilised ligand | 1 µM | 100 |
| O=C(c1ccc(Nc2ncc(Cl)c(-c3ccc(Cl)s3)n2)cc1)N1CCC(N2CCCC2)CC1 | binding, competition with immobilised ligand | 1 µM | 95 |
| C[C@H]1CCN(c2nccc(-c3cnn4ncccc34)n2)C1 | binding | 1 µM | 100 |
| CCOC(=O)c1cc2cc(-c3cc(C(=O)NCc4ccc(C(=O)O)cc4)nn3C)ccc2[nH]1 | cell-free assay, competition with immobilised ligand | 0.1 µM | 100 |
| Cc1cnn2ncc(-c3ccnc(N(C)C)n3)c2c1 | binding | 1 µM | 85 |
| O=C(N[C@H]1CCCCC/C=C\C2C[C@@]2(C(=O)O)NC(=O)[C@@H]2C[C@@H](Oc3ccncc3)CN2C1=O)OC1CCCC1 (some centres unmarked) | cell-free assay, competition with immobilised ligand | 1 µM | 80 |
| CCN1CCN(Cc2ccc(C(=O)Nc3ccc(C)c(Oc4ccc5c(c4)CC(=O)N5)c3)cc2C(F)(F)F)CC1 | binding, competition with immobilised ligand | 1 µM | 100 |
| Nc1ncc2c(n1)-c1c([nH]c3ccc(C#CC4CC4)cc13)CCCC2 | binding, competition with immobilised ligand | 1 µM | 79 |
| Nc1cnc(N2CCc3cc(S(=O)(=O)Nc4c(F)cc(Cl)cc4F)cc(N4CCCC4=O)c32)nc1 | cell-free assay, competition with immobilised ligand | 1 µM | 99 |
| N[C@@H]1CCN(c2nccc(-c3cnn4ncccc34)n2)C1 | binding | 1 µM | 100 |
| CNC(=O)[C@@H]1CC[C@@H](n2c(-c3ccc4cnccc4c3)nc3ccc(C(=O)NCc4cccc(C(N)=O)c4)cc32)C1 | binding, competition with immobilised ligand | 1 µM | 100 |
| COc1ccnn2ncc(-c3ccnc(N(C)C)n3)c12 | binding | 1 µM | 100 |
| Cc1cc(C)c(-n2ccn3nc(-c4cccnc4)cc23)cc1NC(=O)c1cc(C#N)cc(S(F)(F)(F)(F)F)c1 | cell-free assay, competition with immobilised ligand | 0.1 µM | 68.5 |
| CN(c1nccc(-c2cnn3ncccc23)n1)C1CC1 | binding | 1 µM | 98 |
| CCCOc1ccc([C@H]2[C@H](C(=O)O)[C@@H](c3ccc4c(c3)OCO4)CN2CC(=O)Nc2c(CC)cccc2CC)cc1 | cell-free assay, competition with immobilised ligand | 1 µM | 91 |
| O=C(c1ccc(Nc2nccc(-c3cc4ccccc4s3)n2)cc1)N1CCC(N2CCCC2)CC1 | binding, competition with immobilised ligand | 1 µM | 83 |
| COc1cnc(Nc2cccc(S(N)(=O)=O)c2)nc1N1CCN(c2ccccc2)CC1 | binding, competition with immobilised ligand | 1 µM | 100 |
| CN(C)c1nccc(-c2cnn3ncccc23)n1 | binding | 1 µM | 100 |
| O=C(c1ccc(Nc2ncc(Cl)c(-c3cc4ccccc4s3)n2)cc1)N1CCC(N2CCCC2)CC1 | binding, competition with immobilised ligand | 1 µM | 67 |
